Structures are written as SMILES.

Data on four molecules can be found in ChEMBL document CHEMBL5696442, “Discovery of type II inhibitors of TGFβ-activated kinase 1 (TAK1) and mitogen-activated protein kinase kinase kinase kinase 2 (MAP4K2)” (J Med Chem, 2015).

Experiment [1] has as its target T1, Interleukin-1 receptor-associated kinase 4 (Homo sapiens) (UniProt Q9NWZ3).
T1 sequence (whole entry): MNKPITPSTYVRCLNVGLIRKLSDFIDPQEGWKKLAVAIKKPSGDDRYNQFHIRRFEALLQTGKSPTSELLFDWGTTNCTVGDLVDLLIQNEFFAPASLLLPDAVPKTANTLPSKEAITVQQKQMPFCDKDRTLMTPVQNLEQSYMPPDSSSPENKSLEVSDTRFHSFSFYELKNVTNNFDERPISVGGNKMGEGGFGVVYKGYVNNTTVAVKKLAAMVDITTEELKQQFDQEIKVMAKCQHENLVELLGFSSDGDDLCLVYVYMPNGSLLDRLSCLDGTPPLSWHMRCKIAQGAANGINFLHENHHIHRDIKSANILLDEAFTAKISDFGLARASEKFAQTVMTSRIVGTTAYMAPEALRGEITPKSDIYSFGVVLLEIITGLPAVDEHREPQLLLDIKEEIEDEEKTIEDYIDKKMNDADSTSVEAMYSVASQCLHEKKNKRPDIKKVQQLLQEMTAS
Briefly: Inhibition of IRAK4 Lys2 labeling site in human A-375 cells at 5 uM by KiNativ Profiling analysis relative to control. It is filed as cell-based. The method in brief: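 Live A375 melanoma cells were treated with compound at 5 or 0.5 μM, then lysed. Lysates were labeled with a lysine-reactive ATP or ADP-biotin probe. Read-out was the compound's protection of kinase labeling sites from probe labeling (KiNativ).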

The target of experiment [2] is T2, Dual specificity mitogen-activated protein kinase kinase 3 (Homo sapiens) (UniProt P46734).
T2 sequence (whole entry): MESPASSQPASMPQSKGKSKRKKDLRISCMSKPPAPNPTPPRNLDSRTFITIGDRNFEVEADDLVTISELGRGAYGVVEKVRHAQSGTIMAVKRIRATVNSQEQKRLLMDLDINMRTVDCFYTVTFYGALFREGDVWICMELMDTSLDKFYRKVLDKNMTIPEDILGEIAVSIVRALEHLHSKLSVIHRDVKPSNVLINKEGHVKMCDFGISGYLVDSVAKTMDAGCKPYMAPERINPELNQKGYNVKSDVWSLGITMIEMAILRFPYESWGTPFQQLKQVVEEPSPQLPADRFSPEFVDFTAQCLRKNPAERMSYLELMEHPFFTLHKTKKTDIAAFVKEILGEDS
Briefly: Inhibition of MAP2K3 Lys2 labeling site in human A-375 cells at 5 uM by KiNativ Profiling analysis relative to control. It is filed as cell-based.

The target in experiment [3] is Activated CDC42 kinase 1 (Homo sapiens) (UniProt Q07912). As to the kind of experiment: Inhibition of ACK Lys1 labeling site in human A-375 cells at 0.05 uM by KiNativ Profiling analysis relative to control. It is filed as cell-based.
Activated CDC42 kinase 1 (Homo sapiens), sequence (Q07912 whole entry, looked up): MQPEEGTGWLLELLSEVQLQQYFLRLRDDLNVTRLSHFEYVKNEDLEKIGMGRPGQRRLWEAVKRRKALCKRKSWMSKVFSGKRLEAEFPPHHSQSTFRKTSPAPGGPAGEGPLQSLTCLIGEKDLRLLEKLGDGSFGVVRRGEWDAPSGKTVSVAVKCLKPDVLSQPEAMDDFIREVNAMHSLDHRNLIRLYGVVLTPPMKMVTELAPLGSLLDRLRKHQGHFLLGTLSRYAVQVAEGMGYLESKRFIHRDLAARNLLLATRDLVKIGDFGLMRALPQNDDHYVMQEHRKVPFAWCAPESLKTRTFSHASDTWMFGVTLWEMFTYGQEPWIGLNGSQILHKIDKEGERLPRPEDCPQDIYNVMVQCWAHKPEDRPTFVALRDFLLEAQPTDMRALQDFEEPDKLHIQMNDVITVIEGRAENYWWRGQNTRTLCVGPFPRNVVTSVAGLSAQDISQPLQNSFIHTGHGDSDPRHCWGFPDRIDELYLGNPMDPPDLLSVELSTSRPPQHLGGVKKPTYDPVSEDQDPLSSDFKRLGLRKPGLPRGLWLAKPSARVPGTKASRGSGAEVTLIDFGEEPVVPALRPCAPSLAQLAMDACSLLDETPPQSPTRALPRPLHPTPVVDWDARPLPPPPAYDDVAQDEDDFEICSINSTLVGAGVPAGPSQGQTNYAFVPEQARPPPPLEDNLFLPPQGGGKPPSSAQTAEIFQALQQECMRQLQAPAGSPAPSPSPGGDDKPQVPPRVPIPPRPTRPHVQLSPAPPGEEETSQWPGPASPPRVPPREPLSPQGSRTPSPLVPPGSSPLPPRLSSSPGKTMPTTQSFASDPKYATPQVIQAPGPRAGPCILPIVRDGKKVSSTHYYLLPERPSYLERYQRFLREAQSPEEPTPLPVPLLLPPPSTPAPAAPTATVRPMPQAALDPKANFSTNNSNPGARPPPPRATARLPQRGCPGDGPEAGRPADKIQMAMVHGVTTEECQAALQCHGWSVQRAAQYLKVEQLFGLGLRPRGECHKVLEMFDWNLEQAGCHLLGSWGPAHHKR
Experiment [4] has as its target RAC-alpha serine/threonine-protein kinase (Homo sapiens) (UniProt P31749). Briefly: Inhibition of AKT1 ATP Loop labeling site in human A-375 cells at 0.05 uM by KiNativ Profiling analysis relative to control. It is filed as cell-based.
Experiment [5] addresses Receptor tyrosine-protein kinase erbB-3 (Homo sapiens) (UniProt P21860). As to the kind of experiment: Inhibition of HER3/ErbB3 ACT labeling site in human A-375 cells at 0.05 uM by KiNativ Profiling analysis relative to control. It is filed as cell-based.
Experiment [6] has as its target T3, Mitogen-activated protein kinase 8 (Homo sapiens, UniProt P45983). Briefly: Inhibition of JNK1 Lys2 labeling site in human A-375 cells at 0.05 uM by KiNativ Profiling analysis relative to control. In kind it is cell-based.
Experiment [7] is described as follows: Inhibition of KHS1 Lys1 labeling site in human A-375 cells at 0.05 uM by KiNativ Profiling analysis relative to control. The following applies: condition cancer.
Experiment [8] deals with T4, Serine/threonine-protein kinase greatwall (Homo sapiens) (UniProt Q96GX5).
T4 sequence (whole entry): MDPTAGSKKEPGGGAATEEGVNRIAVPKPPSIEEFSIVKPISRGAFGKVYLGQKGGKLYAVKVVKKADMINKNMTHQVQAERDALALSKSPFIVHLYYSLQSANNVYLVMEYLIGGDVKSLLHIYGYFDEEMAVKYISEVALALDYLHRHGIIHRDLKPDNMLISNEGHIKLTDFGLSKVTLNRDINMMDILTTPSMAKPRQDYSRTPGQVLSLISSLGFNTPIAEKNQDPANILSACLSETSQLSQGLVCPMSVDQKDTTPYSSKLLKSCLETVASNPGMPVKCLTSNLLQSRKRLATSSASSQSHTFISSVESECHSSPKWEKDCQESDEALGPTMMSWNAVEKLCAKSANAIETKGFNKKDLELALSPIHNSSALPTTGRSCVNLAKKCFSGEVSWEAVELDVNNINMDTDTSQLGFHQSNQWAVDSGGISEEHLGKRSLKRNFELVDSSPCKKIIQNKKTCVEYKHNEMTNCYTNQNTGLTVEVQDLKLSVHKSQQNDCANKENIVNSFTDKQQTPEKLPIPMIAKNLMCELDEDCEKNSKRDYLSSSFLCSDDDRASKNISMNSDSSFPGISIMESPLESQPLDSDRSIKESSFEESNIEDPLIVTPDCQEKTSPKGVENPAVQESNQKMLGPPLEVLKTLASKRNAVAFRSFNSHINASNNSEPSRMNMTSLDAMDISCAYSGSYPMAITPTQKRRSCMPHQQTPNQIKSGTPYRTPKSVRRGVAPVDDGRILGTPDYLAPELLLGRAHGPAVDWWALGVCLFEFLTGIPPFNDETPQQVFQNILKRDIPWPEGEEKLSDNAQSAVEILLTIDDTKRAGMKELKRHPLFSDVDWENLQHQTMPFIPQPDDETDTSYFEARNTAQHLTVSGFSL
As to the kind of experiment: Inhibition of MASTL ATP Loop labeling site in human A-375 cells at 0.05 uM by KiNativ Profiling analysis relative to control. In kind it is cell-based.

Experiment [9] concerns the target Serine/threonine-protein kinase 26 (Homo sapiens) (UniProt Q9P289). Briefly: Inhibition of MST4 ACT labeling site in human A-375 cells at 0.05 uM by KiNativ Profiling analysis relative to control. It is filed as cell-based.
In experiment [10] the target is Ribosomal protein S6 kinase alpha-2 (Homo sapiens) (UniProt Q15349). As to the kind of experiment: Inhibition of RSK3 Protein Kinase Domain in human A-375 cells at 0.05 uM by KiNativ Profiling analysis relative to control. It is filed as cell-based.
Ribosomal protein S6 kinase alpha-2 (Homo sapiens), sequence (Q15349 whole entry, the tested form may be a part): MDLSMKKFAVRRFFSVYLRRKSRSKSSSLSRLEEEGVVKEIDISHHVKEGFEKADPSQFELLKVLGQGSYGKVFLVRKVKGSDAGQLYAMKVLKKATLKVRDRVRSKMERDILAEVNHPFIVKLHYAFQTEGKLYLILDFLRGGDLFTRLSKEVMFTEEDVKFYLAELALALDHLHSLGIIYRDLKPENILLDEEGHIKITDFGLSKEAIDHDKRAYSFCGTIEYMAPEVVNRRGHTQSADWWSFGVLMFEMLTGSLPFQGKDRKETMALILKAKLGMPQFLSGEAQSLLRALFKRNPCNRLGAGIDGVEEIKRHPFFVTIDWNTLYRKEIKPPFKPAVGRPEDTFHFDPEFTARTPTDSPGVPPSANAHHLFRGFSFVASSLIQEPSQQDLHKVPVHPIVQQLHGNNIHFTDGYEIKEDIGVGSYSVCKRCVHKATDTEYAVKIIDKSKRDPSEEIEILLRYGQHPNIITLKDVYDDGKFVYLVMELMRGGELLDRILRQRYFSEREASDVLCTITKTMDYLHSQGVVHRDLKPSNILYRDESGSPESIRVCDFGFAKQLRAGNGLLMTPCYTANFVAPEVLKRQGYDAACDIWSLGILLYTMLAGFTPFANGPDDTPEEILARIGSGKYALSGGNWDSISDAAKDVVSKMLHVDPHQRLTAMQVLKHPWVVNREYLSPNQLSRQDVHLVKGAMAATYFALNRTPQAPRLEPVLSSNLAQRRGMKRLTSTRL
Experiment [11] has as its target T3, Mitogen-activated protein kinase 8. Briefly: Inhibition of JNK1 Lys2 labeling site in human Huh-7 cell lysate at 1 uM by KiNativ Profiling analysis relative to control. In kind it is subcellular.

T3 sequence (P45983 whole entry): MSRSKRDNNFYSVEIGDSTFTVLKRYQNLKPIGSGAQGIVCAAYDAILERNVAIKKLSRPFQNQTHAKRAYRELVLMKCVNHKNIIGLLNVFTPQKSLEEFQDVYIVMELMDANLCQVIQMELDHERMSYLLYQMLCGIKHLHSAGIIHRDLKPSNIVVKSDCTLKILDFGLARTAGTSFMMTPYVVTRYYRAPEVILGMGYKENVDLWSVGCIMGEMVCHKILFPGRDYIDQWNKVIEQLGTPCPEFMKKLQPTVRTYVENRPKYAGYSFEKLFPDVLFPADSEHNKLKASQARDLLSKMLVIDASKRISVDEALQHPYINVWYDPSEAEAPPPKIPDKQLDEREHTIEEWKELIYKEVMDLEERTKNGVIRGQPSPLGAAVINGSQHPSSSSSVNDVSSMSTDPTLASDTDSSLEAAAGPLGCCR
Receptor tyrosine-protein kinase erbB-3 (Homo sapiens), sequence (P21860 whole entry): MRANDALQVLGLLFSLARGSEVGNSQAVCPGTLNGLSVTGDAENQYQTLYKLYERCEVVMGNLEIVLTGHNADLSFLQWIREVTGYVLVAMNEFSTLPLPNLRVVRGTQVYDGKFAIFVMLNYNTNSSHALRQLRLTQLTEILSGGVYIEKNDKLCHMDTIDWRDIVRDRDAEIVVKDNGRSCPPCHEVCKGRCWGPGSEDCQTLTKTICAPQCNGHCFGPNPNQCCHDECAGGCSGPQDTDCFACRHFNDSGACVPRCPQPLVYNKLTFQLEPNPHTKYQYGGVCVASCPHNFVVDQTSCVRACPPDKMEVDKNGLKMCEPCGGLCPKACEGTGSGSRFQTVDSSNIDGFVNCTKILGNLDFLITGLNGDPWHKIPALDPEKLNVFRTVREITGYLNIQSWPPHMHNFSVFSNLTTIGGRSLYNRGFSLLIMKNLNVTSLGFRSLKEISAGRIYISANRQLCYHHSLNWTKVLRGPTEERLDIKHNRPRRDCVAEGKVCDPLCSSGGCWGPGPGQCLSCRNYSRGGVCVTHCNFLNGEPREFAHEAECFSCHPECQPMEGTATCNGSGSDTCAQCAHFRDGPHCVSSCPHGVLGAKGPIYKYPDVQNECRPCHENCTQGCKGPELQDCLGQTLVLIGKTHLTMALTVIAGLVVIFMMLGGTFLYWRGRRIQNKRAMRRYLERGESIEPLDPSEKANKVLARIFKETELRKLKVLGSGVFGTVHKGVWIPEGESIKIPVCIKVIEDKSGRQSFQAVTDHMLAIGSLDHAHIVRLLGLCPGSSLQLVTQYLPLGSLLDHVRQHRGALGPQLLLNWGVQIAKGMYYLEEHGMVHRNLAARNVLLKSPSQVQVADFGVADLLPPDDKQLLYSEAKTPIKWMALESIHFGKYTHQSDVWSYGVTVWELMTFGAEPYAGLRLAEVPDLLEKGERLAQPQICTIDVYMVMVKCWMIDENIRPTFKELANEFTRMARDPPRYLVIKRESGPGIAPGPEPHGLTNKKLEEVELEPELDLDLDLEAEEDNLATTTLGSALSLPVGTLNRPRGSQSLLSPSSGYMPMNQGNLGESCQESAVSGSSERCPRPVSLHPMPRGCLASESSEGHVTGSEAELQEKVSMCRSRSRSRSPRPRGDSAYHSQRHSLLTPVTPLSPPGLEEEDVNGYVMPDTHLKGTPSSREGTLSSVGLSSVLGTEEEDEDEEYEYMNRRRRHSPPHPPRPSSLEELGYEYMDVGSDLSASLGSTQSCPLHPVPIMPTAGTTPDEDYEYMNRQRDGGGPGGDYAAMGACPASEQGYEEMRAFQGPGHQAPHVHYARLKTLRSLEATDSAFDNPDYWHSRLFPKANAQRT
Serine/threonine-protein kinase 26 (Homo sapiens), sequence (Q9P289 2-416 limits assumed): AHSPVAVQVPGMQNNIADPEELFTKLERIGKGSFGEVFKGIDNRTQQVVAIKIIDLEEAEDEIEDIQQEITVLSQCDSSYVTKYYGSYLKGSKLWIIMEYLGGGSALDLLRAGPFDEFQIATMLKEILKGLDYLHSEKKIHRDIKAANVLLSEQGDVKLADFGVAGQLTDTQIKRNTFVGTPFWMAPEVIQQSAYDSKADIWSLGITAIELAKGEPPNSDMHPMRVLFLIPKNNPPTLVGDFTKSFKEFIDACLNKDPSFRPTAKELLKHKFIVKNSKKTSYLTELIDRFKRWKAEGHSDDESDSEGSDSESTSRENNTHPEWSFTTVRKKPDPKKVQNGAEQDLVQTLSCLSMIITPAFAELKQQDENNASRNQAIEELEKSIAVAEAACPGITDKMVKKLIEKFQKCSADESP
RAC-alpha serine/threonine-protein kinase (Homo sapiens), sequence (P31749 whole entry): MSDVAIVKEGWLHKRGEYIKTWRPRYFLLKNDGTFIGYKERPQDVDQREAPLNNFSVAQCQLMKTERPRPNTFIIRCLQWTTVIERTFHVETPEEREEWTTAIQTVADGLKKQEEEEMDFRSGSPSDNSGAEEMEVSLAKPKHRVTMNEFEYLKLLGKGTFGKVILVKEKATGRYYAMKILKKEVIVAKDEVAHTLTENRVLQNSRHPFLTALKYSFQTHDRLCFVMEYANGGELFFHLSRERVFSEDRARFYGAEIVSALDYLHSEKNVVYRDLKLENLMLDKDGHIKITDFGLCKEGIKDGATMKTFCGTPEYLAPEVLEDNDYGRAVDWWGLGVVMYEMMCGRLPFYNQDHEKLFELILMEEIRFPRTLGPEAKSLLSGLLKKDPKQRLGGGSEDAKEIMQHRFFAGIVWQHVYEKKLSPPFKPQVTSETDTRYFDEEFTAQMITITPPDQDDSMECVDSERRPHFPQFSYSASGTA

One may read the inhibition as the drop in the measured response relative to a control, in per cent. `CCN1CCN(Cc2ccc(NC(=O)c3ccc(C)c(/C=C/c4cnc5[nH]ccc5c4OC)c3)cc2C(F)(F)F)CC1`: the inhibition in experiment [1] is 34.1%; in experiment [2] it was -6.9%; in [3], 34.3%; in experiment [4] it was 9.8%; in experiment [5], 11.2%; in experiment [6], 23.9%. Moreover, the inhibition was -6.2% in experiment [8], 13.5% in experiment [9] and 1.4% in experiment [10]. In addition, in experiment [7], the inhibition at 0.05 µM stood at 29.4%.
For `CCN1CCN(Cc2ccc(NC(=O)c3ccc(C)c(Oc4ccnc5[nH]ccc45)c3)cc2C(F)(F)F)CC1`, the inhibition in experiment [1] is -0.2%; in experiment [2] it was -5.7%; in [3], 15.6%; in experiment [4], -7.9%; in experiment [5], 4.1%; in experiment [6], 50.3%. Also, the inhibition in experiment [8] is 2%; in experiment [9], 22.4%; in experiment [10], -4.7%. Also, the inhibition at 0.05 µM in experiment [7] came to 14.9%.
In the case of `CNc1cc(Oc2cc(C(=O)Nc3cc(-n4cnc(C)c4)cc(C(F)(F)F)c3)ccc2C)ncn1`, in experiment [11], the inhibition worked out at 18.4%.
As to `CNc1cc(Oc2cc(C(=O)Nc3cc(N4CCN(C)CC4)cc(C(F)(F)F)c3)ccc2C)ncn1`, the inhibition in experiment [11] was 7%.
